# Assay outcomes as filed in PubChem.
# Not all results are given here.
# PGC1a Ac signal: raises PGC1a acetylation signal in U2OS cells; U2OS PGC1a acetylation AlphaScreen, overnight; hit rate 0.21% among 350,000; activation, % at 15.6 µM;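 active means every replicate reaching activation of at least 50%, whatever the mean replicate activation; inconclusive means replicates that disagree or another doubt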;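 further: hits raise the AlphaScreen acetylation signal above neutral controls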
#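 Incubation: overnight compound treatment, 37 °C. System: U2OS cells transduced with flag-tagged PGC1a and GCN5 acetyltransferase. Detection: AlphaScreen lysate read. Compound: single-point compound dosing.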
# G6PC hep suppr: PGC-1a acetylation activator altering hepatocyte G6PC expression; shares compounds with PGC1a Ac signal; primary mouse hepatocytes, G6PC mRNA qPCR, forskolin; G6PC suppression (normalized activity, % of positive control; higher = more suppression), % at 26 µM; 240 tested, under 10 active; AID 743463;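 active means dose curves showing G6PC suppression whose half-maximal dose is at most twice the top valid dose; inconclusive means flat curves with moderate negative activity, or unreliable fits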;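 further: G6PC expression relative to GAPDH housekeeping gene as delta delta Ct; 0% = median of neutral control wells and 100% = median of positive control wells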
# PCK1 hep suppr: hepatocyte PCK1 expression change via PGC-1a acetylation activation; shares compounds with PGC1a Ac signal; AID 743465; 230 tested, under 10 active; PCK1 expression decrease, unspecified at 26 µM; primary mouse hepatocytes, PCK1 mRNA qPCR, forskolin-stimulated;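 active means compounds lowering PCK1 expression whose fitted half-maximal concentration is at most twice the top tested dose; inconclusive means flat fit with moderate opposite-direction effect, or poor fit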;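 further: values are delta delta Ct of PCK1 relative to GAPDH; higher delta delta Ct means lower PCK1 expression so positive values indicate hits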
# PGC1a hep suppr: PGC-1a acetylation activator altering hepatocyte PGC-1a expression; primary mouse hepatocytes, PGC-1a mRNA qPCR, forskolin; top dose 26 µM; max activity (PGC-1a expression decrease), %; 240 tested, under 10 active; shares compounds with PGC1a Ac signal;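 active means compound lowering PGC-1a expression with fitted half-maximal concentration at most twice its top tested dose; inconclusive means flat curve with moderate opposite-direction effect, or poor fit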;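 further: 0% = neutral control wells median and 100% = positive control wells median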
# * hit, by the source's call; i = inactive; ? = inconclusive; . = no result shown; [ ] = another dose, or the depositor's remark.
SMILES,PGC1a Ac signal,others
C[C@@H]1CN([C@H](C)CO)C(=O)CCCn2nncc2CO[C@H]1CN(C)C(=O)Nc1cccc(F)c1,-57,
CC(C)CC#Cc1ccc2c(c1)O[C@H](CN(C)Cc1ccccc1)[C@H](C)CN([C@@H](C)CO)S2(=O)=O,-48,
COC(=O)c1ccccc1N(C)S(=O)(=O)c1cc2c(cc1C)OCC(=O)N2,-44,
O=C(Cc1ccccc1)Nc1nc(-c2ccc(F)c(F)c2)cs1,62*,G6PC hep suppr=70;PCK1 hep suppr=59;PGC1a hep suppr=83
COc1ccc(C(c2nnnn2C2CCCC2)N2CCC(C)CC2)c(OC)c1 (stereo unspecified),100*,G6PC hep suppr=100;PCK1 hep suppr=137;PGC1a hep suppr=134
CN1CC=C2C(C#N)=C(N)C(C#N)(C#N)C(CCc3ccccc3)C2C1 (stereo unspecified),-45,
CC1(C)CC2(CCO1)OC(=O)CC2C(=O)Nc1cccc2ccccc12 (stereo unspecified),72*,
COc1ccc(CN(Cc2cc3ccc(C)cc3[nH]c2=O)Cc2nnnn2C2CCCC2)cc1,-53,
Cc1ccc(C)c(S(=O)(=O)N(C(=O)c2ccncc2)c2ccc(OC(=O)c3ccncc3)cc2)c1,-44,
CCC(=O)N(CC)c1nc(-c2ccc(OC)cc2)cs1,-48,G6PC hep suppr=-10;PCK1 hep suppr=-26;PGC1a hep suppr=65
Cc1ccc(-n2cccn2)c(CN2CCCC(C(=O)c3sccc3C)C2)c1 (stereo unspecified),68*,PGC1a hep suppr=?
CCOc1ccc(S(=O)(=O)N(C)C)cc1-c1nc2c(C(C)(C)C)nn(C)c2c(=O)[nH]1,-48,
CC1(C)CC(=O)C=C(NCc2ccco2)C1,-40,
O=C(Nc1cccnc1)c1ccc(Br)s1,?,G6PC hep suppr=-8;PCK1 hep suppr=27;PGC1a hep suppr=47
CCCc1ccc(C(O)c2ncc(-c3cccc(F)c3)[nH]2)cc1 (stereo unspecified),-43,
CCOc1ccc(N2CC(C(=O)Nc3ccc(S(=O)(=O)NCC4CCCO4)cc3)CC2=O)cc1 (stereo unspecified),-56,
CC(=O)N(C)C[C@H]1Oc2cc(-c3ccc(C#N)cc3)ccc2S(=O)(=O)N([C@@H](C)CO)C[C@@H]1C,-42,
CN(C)c1ncnc2c1ccn2C1OC(CO)C(O)C1O (stereo unspecified),-52,
C[C@@H]1CN([C@H](C)CO)C(=O)c2cc(-c3ccccc3)cnc2O[C@@H]1CN(C)C(=O)Cc1ccccc1,-42,
O=S(=O)(/C(=C\c1ccc(C(F)(F)F)cc1)c1nc2ccccc2[nH]1)c1ccccc1,-60,
Clc1ccc(Oc2cccc(/C=N/n3cnnc3)c2)cc1,-83,
COc1ccc(-c2nc3c(C)cc(Br)cn3c2Cc2ccc(C)cc2)cc1OC,?,G6PC hep suppr=215;PCK1 hep suppr=131;PGC1a hep suppr=99
COc1ccc(Cl)cc1NC(=O)CN1CCC(n2nnc3cc(C)ccc32)CC1,-51,
COc1ccc2c([N+](=O)[O-])c(N3CCCC3)[nH]c2c1,-48,
CN(C)CCCNc1cc(-c2ccccc2)nc2cc(-c3cccc(F)c3)nn12,?,G6PC hep suppr=i;PCK1 hep suppr=?;PGC1a hep suppr=?
SMILES,PGC1a Ac signal,others
CCOc1ccc(Nc2oc(-c3ccc(Cl)cc3)nc2C#N)cc1,62*,G6PC hep suppr=-53[8 µM];PCK1 hep suppr=54;PGC1a hep suppr=20
CN1/C(=C/C(=O)c2nc(S(C)(=O)=O)ncc2Cl)C(C)(C)c2ccccc21,-83,
c1ccc(C(c2nnnn2Cc2cccs2)N2CCN(C3CCCC3)CC2)cc1 (stereo unspecified),-42,G6PC hep suppr=27;PCK1 hep suppr=34;PGC1a hep suppr=38
O=C(CSc1nc(O)cc(=O)n1-c1ccccc1)N1CCCCC1,-44,
CCCCCOC(=O)Cc1c(O)c2ccccc2n(C)c1=O,-43,G6PC hep suppr=-30;PCK1 hep suppr=-16;PGC1a hep suppr=-27
COc1ccc(-c2c(-c3cc(OC)cc(OC)c3)n(C)c3ccc(-c4cnc(N)nc4)cc23)cc1,?,G6PC hep suppr=998;PCK1 hep suppr=516;PGC1a hep suppr=63
O=C(Nc1ccc2c(c1)C(=O)N(c1ccccc1)C2=O)c1cccs1,-53,
COC(=O)c1ccc2c(c1)C(C)(C)C(/C=C/c1ccc(O)cc1)=[N+]2C,59*,
CCOC(=O)c1ccc(N2C(=O)C=CC2=O)cc1,-46,
CCCCNC(=O)C1CCN(Cc2ccccn2)CC1,-46,
C[C@@H]1CN([C@H](C)CO)C(=O)c2c(c3ccccc3n2C)-c2ccccc2CO[C@@H]1CN(C)C(=O)Nc1ccccc1C(F)(F)F,96*,G6PC hep suppr=10;PCK1 hep suppr=17;PGC1a hep suppr=117
Cc1ccc(C2CC2c2n[nH]c(=S)n2-c2ccc(Cl)cc2)cc1 (stereo unspecified),-45,
C[C@@H]1CN([C@@H](C)CO)C(=O)CCCn2cc(nn2)CO[C@H]1CN(C)C(=O)Cc1ccccc1,-56,
O=C(CN1CCC(n2cnc3cccnc32)CC1)NCc1cccs1,.,G6PC hep suppr=17;PCK1 hep suppr=30;PGC1a hep suppr=38
COc1ccccc1CN1C[C@@H]2N[C@H](C1)C2c1ccc(-c2ccccc2OC)cc1 (stereo partly specified),70*,
COc1ccccc1CNC(=O)C[C@@H]1CC[C@@H]2[C@H](COC[C@H](O)CN2C(=O)Nc2ccc(Cl)cc2)O1,-56,
COc1ccc(NC(=O)c2ccc3c(c2)OCO3)cc1Cl,-42,
CC(=O)Nc1ccc(Nc2ncnc3c2cnn3-c2ccc(C)cc2C)cc1,131*,G6PC hep suppr=-73;PGC1a hep suppr=130
Cn1c(Cl)cnc1C1CC(=O)c2cc(Cl)ccc2O1 (stereo unspecified),71*,
CCn1c(SC/C=C/c2ccccc2)nnc1-c1cccs1,-50,G6PC hep suppr=109;PCK1 hep suppr=59;PGC1a hep suppr=154
Fc1cccc(CN2C[C@@H]3N[C@H](C2)C3c2ccc(-c3ccccc3)cc2)c1 (stereo partly specified),-97,
Cc1nn2c(NCCCN3CCOCC3)c3c(nc2c1-c1ccccc1)CCC3,67*,G6PC hep suppr=i;PCK1 hep suppr=426;PGC1a hep suppr=53
CN(Cc1cnc2nc(N)nc(N)c2n1)c1ccc(C(=O)N[C@@H](CCC(=O)O)C(=O)O)cc1,-43,
C[C@@H]1CN([C@H](C)CO)C(=O)c2cc(NS(C)(=O)=O)ccc2O[C@@H]1CN(C)S(=O)(=O)c1ccc(Cl)cc1,-42,
O=C(OCCCN1CCCCC1)c1ccc(O)cc1,-46,
SMILES,PGC1a Ac signal,others
O=C(Nc1ccc(-c2noc(-c3cccs3)n2)cc1)c1cccnc1,137*,G6PC hep suppr=-24;PCK1 hep suppr=11;PGC1a hep suppr=?
COc1cccc(C(=O)CSc2nnc(CNS(=O)(=O)c3ccc(C)cc3)n2C)c1,-89,
Cc1ccc(S(=O)(=O)Nc2ccc3c(c2)C(=O)N([C@H](C)CO)C[C@@H](C)[C@@H](CN(C)C(=O)NC(C)C)OCCCC[C@H](C)O3)cc1,-53,
Cc1nnc(NCc2ccccc2)c2ccccc12,?,PCK1 hep suppr=11;PGC1a hep suppr=84
COc1ccc(S(=O)(=O)N2CCC(C(=O)N3CCC(C(N)=O)CC3)CC2)cc1Cl,-44,
O=S(=O)(N[C@@H]1CC[C@@H](CCNS(=O)(=O)c2ccccc2Cl)O[C@H]1CO)c1ccccc1,-62,
COc1ccc(C(=O)/C(=C\c2ccco2)N2C=CC=CC2=C(C#N)C#N)cc1,-71,
Cc1cc(=O)oc2cc(OCC(=O)OCC(=O)Nc3ccccc3F)ccc12,-45,
O=S(=O)(c1cccc(F)c1)N1CCN(Cc2cc3c(cc2Br)OCCO3)CC1,108*,G6PC hep suppr=1;PCK1 hep suppr=53;PGC1a hep suppr=112
CCn1c2ccccc2c2cc(/C=N/n3cn[nH]c3=S)ccc21,-42,
O=C(c1ccco1)N1CCN(c2nnc(-c3ccccc3)c3ccccc23)CC1,?,G6PC hep suppr=43;PCK1 hep suppr=18;PGC1a hep suppr=?
N#Cc1ccsc1NC(=O)CSc1nnc(NC2CC2)s1,-41,
Cc1noc(C)c1S(=O)(=O)Nc1cccc2c1O[C@@H](CN(C)Cc1ccncc1)[C@@H](C)CN([C@@H](C)CO)C2=O,-51,
Cc1cc(C)c2c(=O)[nH]n(C3CCCCCC3)c2n1,-88,
Cc1[nH]c(=O)[nH]c(=O)c1S(=O)(=O)Nc1ccc(F)c(Cl)c1,-47,
Cc1ccc(-n2cccc2C(=S)N=P(N(C)C)(N(C)C)N(C)C)cc1,-85,
CCOC(=O)c1ccc(-c2c(-c3cc(OC)c(OC)c(OC)c3)noc2C)cc1F,59*,
